# Laboratory results published in publication PMC2907921 (Cancer cell, 2010).
# How the values were obtained:
# [1] = target: T1, RXRα LBD (Homo sapiens, UniProt P19793); assay: Competition ligand-binding assay with [3H]9-cis-RA; conditions: Sulindac analogs
# T1 sequence (P19793 227-458 limits assumed): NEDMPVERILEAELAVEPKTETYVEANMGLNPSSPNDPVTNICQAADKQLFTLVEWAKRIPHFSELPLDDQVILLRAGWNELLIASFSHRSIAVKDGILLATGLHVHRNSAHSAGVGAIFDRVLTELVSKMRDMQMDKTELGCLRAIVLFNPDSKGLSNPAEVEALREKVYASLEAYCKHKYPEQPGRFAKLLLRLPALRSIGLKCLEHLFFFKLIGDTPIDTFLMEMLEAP
# Summary of the method: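 Competitive binding: RXR ligand-binding domain incubated with [3H]-9-cis-RA, with or without unlabeled 9-cis-RA or test compound. Bound radioligand was quantified by liquid scintillation counting.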
# [2] = test system: HeLa/RXRα/1–134 and RXRα/Δ80 cells; assay: Colony formation; assay type: cell-based; conditions: 25 μM
# Summary of the method: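 Clonogenic survival of HeLa stably expressing RXRα/1–134, and of SW480 or HCT116 stably expressing GFP-RXRα/Δ80. Cells were grown in 6-well plates for 5 days, then exposed to 25 μM test compound in 0.5% serum medium for 3 days. Colonies were fixed with 4% paraformaldehyde and stained with 0.1% crystal violet.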
# [3] = test system: COX-1 and COX-2; assay: COX Fluorescent Activity Assay; assay type: biochemical
# [4] = test system: AKT activation; assay: AKT activation by immunoblotting; assay type: cell-based; conditions: 50 μM
# Summary of the method: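 Immunoblot for Ser473-phospho-AKT. Cells were serum-starved overnight and exposed to 100 μM test compound for 1 hr. In TNFα arms, cells were pretreated with compound (100 μM in A549, 50 μM in PC3) for 1 hr and then given TNFα 10 ng/ml for 30 min. Some cells were transfected with RXRα, RARγ or control siRNA for 48 hr beforehand. Compound was dissolved in DMSO.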
# [5] = test system: RXRα/Δ80 tumor; assay: RXRα/Δ80 tumor growth in nude mice; assay type: in vivo, Nude mice (BALB/c); conditions: 60 mg/kg intraperitoneally, two weeks
# [6] = test system: prostaglandin E2 (PGE2) production, A549 cells; assay: Prostaglandin E2 production; assay type: cell-based
# Summary of the method: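 A549 cells were stimulated with TNFα 10 ng/ml for 24 hr, then exposed to test compound for 30 min. PGE2 was measured by enzyme immunoassay kit and expressed as the ratio of PGE2 with compound to PGE2 with vehicle.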
# [7] = target: T2, tRXRα/p85α interaction (Homo sapiens, UniProt P19793); assay: tRXRα/p85α interaction by co-immunoprecipitation; assay type: cell-based; conditions: A549 cells, 50 μM, absence or presence of TNFα
# T2 sequence (P19793 81-462 limits assumed): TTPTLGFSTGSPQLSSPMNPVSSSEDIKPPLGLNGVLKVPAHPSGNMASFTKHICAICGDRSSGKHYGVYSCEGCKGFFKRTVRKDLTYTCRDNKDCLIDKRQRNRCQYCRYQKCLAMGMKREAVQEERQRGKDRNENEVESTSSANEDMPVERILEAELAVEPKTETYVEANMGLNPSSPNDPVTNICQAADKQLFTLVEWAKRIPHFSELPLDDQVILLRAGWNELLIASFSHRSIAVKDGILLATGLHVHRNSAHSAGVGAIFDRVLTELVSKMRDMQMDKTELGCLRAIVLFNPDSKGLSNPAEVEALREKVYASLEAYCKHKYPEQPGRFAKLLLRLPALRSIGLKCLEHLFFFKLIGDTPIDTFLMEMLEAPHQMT
# Summary of the method: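 Two co-immunoprecipitation set-ups in A549 cells. (a) Endogenous protein: cells received TNFα 10 ng/ml and/or 100 μM test compound for 30 min, then were immunoprecipitated with the C-terminal ΔN197 RXRα antibody and blotted for p85α. (b) Transfected Flag-p85α and Myc-RXRα/Δ80: cells were pretreated with 50 μM compound for 1 hr, then given TNFα for 30 min, and immunoprecipitated with anti-Flag.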
# [8] = test system: cancer cell lines (HepG2, ZR-75-1); assay: PARP cleavage and caspase-8 activation by immunoblotting; assay type: cell-based
# Summary of the method: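 Immunoblot for PARP cleavage and cleaved caspase-8 (p43/p41). ZR-75-1 cells were exposed to TNFα and/or test compound (50 or 75 μM) for 6 hr. HepG2 cells in 1% FBS medium received TNFα 10 ng/ml and/or 75 μM compound for 4 hr. Some cells were pretreated with 1 μM SR11237 for 1 hr.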
# [9] = test system: COX; conditions: ref Haanen, 2001; cited from earlier work
SMILES,RXRα-binding activity [1],Colony formation [2],Inhibition of COX activities [3],"Inhibition of RA- and TNFα-induced AKT activation, compared with Sulindac [4]","Inhibition of RXRα/Δ80 tumor growth, compared with Sulindac [5]",Inhibition of constitutive and TNFα or IL-1β-induced PGE2 production [6],"Interaction of RXRα/Δ80 with p85α, compared with Sulindac [7]","PARP cleavage with TNFα, compared with Sulindac ([8]; ZR-75-1 cells, K-80003 50 μM, Sulindac 75 μM, 6 hr)","PARP cleavage and caspase-8 activation, with TNFα ([8]; various cancer cell lines)",COX-inhibiting activity [9]
CC1=C(CC(=O)O)c2cc(F)ccc2/C1=C\c1ccc(C(C)C)cc1 [K-80003],most potent,almost completely suppressed,no detectable inhibition,much more effective than Sulindac,much more potent inhibitory effect than Sulindac,failed to inhibit,more potently inhibited,more effective than Sulindac,synergistically induced PARP cleavage and caspase-8 activation,
CC1=C(CC(=O)O)c2cc(F)ccc2/C1=C\c1ccc(S(C)(=O)=O)cc1 [sulindac sulfone],,,,,,,,,,no COX-inhibiting activity
CC1=C(CC(=O)O)c2cc(F)ccc2/C1=C/c1ccc([S+](C)[O-])cc1 (centres unmarked) [sulindac sulfoxide],,,,,,,,,,no COX-inhibiting activity
